# High-throughput results from PubChem BioAssay.
# CFTR F508del cor = F508del CFTR correction, initial screen, CFBE line, single point; CFBE cells, YFP halide quenching; stimulated with forskolin plus potentiator P3; % fluorescence drop versus neutral controls; activity (quench increase), % at 7.58 µM; hit rate 0.36% among 350,000; AID 720511, 2013;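 active = mean added fluorescence quench of at least 8% versus neutral control, with both replicates also reaching 8%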;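 note: cells transiently co-express mutant CFTR-F508del with the halide-sensitive YFP; corrector assay measuring rescue of mutant channel to the surface after 24 h compound exposure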
# LMPTP inh = LMPTP phosphatase inhibitors, primary screen, biochemical, fluorescence intensity, uHTS | recombinant LMPTP-A, OMFP fluorogenic substrate | hit rate 0.22% among 360,000 | inhibition, % at 20 µM | Low molecular weight phosphotyrosine protein phosphatase (Homo sapiens), P24666;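 active = compounds that cut the enzyme signal by at least half of the control window in the single-dose screen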
# Target sequence (P24666 whole entry, looked up): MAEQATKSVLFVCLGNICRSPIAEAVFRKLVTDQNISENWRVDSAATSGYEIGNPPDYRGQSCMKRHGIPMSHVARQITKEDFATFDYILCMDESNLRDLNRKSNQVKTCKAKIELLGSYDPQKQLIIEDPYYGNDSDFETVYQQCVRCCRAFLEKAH
#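 Material: LMPTP-A; amount: 0.625 nM enzyme; doses: single 20 µM dose; times: reaction 50 min, room temperature, dark; technique: fluorescence intensity of OMFP turnover product; benchmarks: no-enzyme and uninhibited controls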
# STEP block = STEP phosphatase inhibitors, primary screen, biochemical, fluorescence intensity, uHTS. Tyrosine-protein phosphatase non-receptor type 5 (Homo sapiens), P54829. inhibition, % at 20 µM. AID 588621, 2011. hit rate 0.25% among 360,000. recombinant STEP, OMFP fluorogenic substrate;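 active = inhibition at 20 µM, scaled per plate between control wells, above about 37%, limit read from the data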
#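 Also added – OMFP at 25 µM · Test system – STEP tyrosine phosphatase · Technique – FITC-channel fluorescence of OMFP product · Schedule – 20 min at room temperature, dark · Evaluation – control-normalized % inhibition with plate pattern correction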
# Scp1 inh = Scp-1 phosphatase inhibitors, primary screen, biochemical, colorimetric, uHTS | Carboxy-terminal domain RNA polymerase II polypeptide A small phosphatase 1 (Homo … | inhibition, % at 20 µM | Recombinant Scp1, phosphopeptide, malachite green phosphate absorbance | AID 493091, 2011 | hit rate 0.88% among 340,000;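 active = inhibition above about 50% at 20 µM, limit read from the data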
# Target sequence (Q9GZU7 76-261 limits assumed): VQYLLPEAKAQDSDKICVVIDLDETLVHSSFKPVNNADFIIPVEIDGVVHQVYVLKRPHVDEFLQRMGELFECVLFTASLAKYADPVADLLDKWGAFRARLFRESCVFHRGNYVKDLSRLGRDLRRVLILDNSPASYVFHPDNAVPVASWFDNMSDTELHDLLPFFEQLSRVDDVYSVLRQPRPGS
#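 Incubation: 45 min enzyme reaction at room temperature / System: truncated SCP-1 phosphatase (76-261aa) / Reagent: Phospho 17-mer peptide substrate / Buffer or medium: Acidic Tris acetate buffer with magnesium and detergent / Signal: absorbance at 630 nm / Doses: one concentration, 20 µM, with 1.0% DMSO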
# SUMO1-SIM PPI = modulators of SUMO1 protein-protein interactions, primary screen, biochemical, uHTS | Small ubiquitin-related modifier 1 (Homo sapiens), P63165 | SUMO1 binding to a labelled peptide, TR-FRET, 1 h | inhibition, % at 20 µM | hit rate 0.33% among 360,000; in the data active = inhibition above about 37%
# Target sequence (P63165 whole entry, looked up): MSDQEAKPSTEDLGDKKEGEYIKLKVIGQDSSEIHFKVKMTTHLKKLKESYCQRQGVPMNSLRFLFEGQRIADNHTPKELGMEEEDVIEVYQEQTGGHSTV
# DNMT1 inh = human DNMT1 methyltransferase inhibitors, primary screen, biochemical, molecular beacon, fluorescence, HinP1I cleavage, uHTS | hit rate 0.83% among 360,000 | AID 588458, 2011 | inhibition (reported as % activation of signal), % at 10 µM; in the data active = inhibition above about 50%
# DNMT1 interf DR = spectral interference with molecular beacon fluorescence, dose response, artefact control for DNMT1 inhibitor project, biochemical, fluorescent molecular beacon; shares compounds with DNMT1 inh; IC50, µM; AID 602382, 2012; 200 tested, under 10 active; spectral interference counter-screen; call rule not given here
# DNMT1 inh conf = DNMT1 methyltransferase inhibitor retest, confirmation, biochemical, molecular beacon, fluorescence, single concentration | shares compounds with DNMT1 inh | DNMT1 molecular beacon HinP1I cleavage | inhibition, % at 10 µM | hit rate 8% among 2,300 | AID 602385, 2012;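 active = average inhibition of at least 30% in the single-concentration confirmation test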
# Beacon interf = counter-screen for DNMT1 inhibitors: spectral interference. activation (fluorescence interference), % at 10 µM. DNMT1 molecular beacon spectral interference counterscreen, fluorescence 485/520. shares compounds with DNMT1 inh. hit rate 1% among 2,300;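 active = activation of at least 30% at 10 µM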;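 note: DNMT1 catalytic domain with a HinP1I cleavage step and a FAM/dabcyl DNA beacon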
# A number is an active result; i = inactive; nt = not tested or not shown. Sampled rows, rich in hits. Any-hit rate of the full collection: about 1.6%.
SMILES,CFTR F508del cor,LMPTP inh,STEP block,Scp1 inh,SUMO1-SIM PPI,DNMT1 inh,DNMT1 inh conf,Beacon interf,others
O=C(CN1C(=O)/C(=C\c2ccco2)SC1=S)Nc1ccc(O)cc1C(=O)O,i,i,79.5,56.6,87.0,90.1,i,i,
O=C(C[C@H]1CC[C@@H]2[C@H](COC[C@H](O)CN2Cc2cc(F)ccc2F)O1)NCc1ccc(F)cc1,i,nt,nt,nt,nt,nt,nt,nt,
COc1cccc(N(C(=O)Cn2nnc(-c3ccc(Cl)cc3)n2)C(C(=O)NCC2CCCO2)c2ccc(C)cc2)c1 (stereo not drawn),i,i,i,i,i,58.7,i,i,
COc1ccc2c(Cl)c(C(=O)N/N=C/c3ccc4c(c3)OCO4)sc2c1,nt,i,i,i,i,62.0,i,i,
Cc1cc[n+](CC(=O)c2cccc([N+](=O)[O-])c2)c2ccccc12,i,i,i,i,i,52.9,42.6,i,DNMT1 interf DR=i
O=C(C[n+]1cccc2ccccc21)c1ccc([N+](=O)[O-])cc1,i,i,i,i,i,i,nt,nt,
O=C(c1ccccn1)N1C[C@H]2[C@@H](c3ccccc31)[C@@H](CO)N2C(=O)C1CC1,i,nt,nt,nt,nt,nt,nt,nt,
O=C(CCCN1C(=O)/C(=C/c2ccco2)SC1=S)Nc1ccccc1C(=O)O,i,i,47.6,69.2,75.4,85.9,i,i,
CN(C(=O)COC(=O)c1ccccc1Cc1ccccc1)c1c(N)n(Cc2ccccc2)c(=O)[nH]c1=O,i,i,i,i,i,88.7,i,i,
O=C(CCN1CCCCC1)NCC[C@H]1CC[C@H](NC(=O)C2CCOCC2)[C@H](CO)O1,i,nt,nt,nt,nt,nt,nt,nt,
Cc1cc(C)c2c(n1)SCC(=O)N2CC(=O)Nc1cccc(Cl)c1,i,i,i,i,i,i,nt,nt,
COc1ccc(/C=C2/SC(=O)N(CCC(=O)Nc3ccc(C)cc3)C2=O)cc1OC,i,nt,nt,nt,nt,nt,nt,nt,
COc1ccc(C2CC(c3cccc([N+](=O)[O-])c3)=NN2/C(C)=C/C(C)=O)cc1 (stereo not drawn),i,i,i,nt,i,57,i,i,
NC(=O)CC(NC(=O)c1cccc(Br)c1)c1ccc(N2CCN(c3ccccn3)CC2)c([N+](=O)[O-])c1 (stereo not drawn),i,i,i,i,i,102.6,i,i,
CC(NC(=O)c1cc2c(=O)n(C)c3ccccc3c2n1C)c1ccc2c(c1)OCCO2 (stereo not drawn),i,i,i,i,i,i,nt,nt,
CO[C@H]1CN(C)C(=O)c2ccc(NC(=O)NC(C)C)cc2OC[C@H](C)N(Cc2ccccc2)C[C@@H]1C,i,nt,nt,nt,nt,nt,nt,nt,
COc1cc(NS(=O)(=O)c2ccc(NC(=S)NC(=O)/C=C/c3ccco3)cc2)ncn1,i,i,i,i,48,98,82,i,DNMT1 interf DR=i
CC1(C(=O)NCc2ccccc2)Cc2c(-c3ccccc3)ccnc2O1 (stereo not drawn),i,i,i,nt,i,i,nt,nt,
CC(C)c1cn(CC[C@@H]2CC[C@@H](NS(=O)(=O)c3ccc(F)cc3)[C@@H](CO)O2)nn1,i,nt,nt,nt,nt,nt,nt,nt,
Nc1ncnc2c1ncn2C1CCCC(CO)O1 (stereo not drawn),i,i,i,i,i,80,i,i,
CCCNC(=O)C[C@H]1CC[C@H]2[C@H](COc3ccc(NC(=O)NC(C)C)cc3C(=O)N2C)O1,i,nt,nt,nt,nt,nt,nt,nt,
CC(C)c1nc(SCC(=O)Nc2c[nH]c(=O)[nH]c2=O)c2cnn(-c3ccccc3)c2n1,i,i,i,i,i,53,i,i,
CCOc1cc(C#N)ccc1OCC(=O)NNC(=O)CC1CCS(=O)(=O)C1 (stereo not drawn),i,i,i,i,i,77,i,i,
CC(C)CC#Cc1cnc2c(c1)C(=O)N([C@@H](C)CO)C[C@H](C)[C@H](CN(C)C(=O)c1cnccn1)O2,i,nt,nt,nt,nt,nt,nt,nt,
COc1ccccc1N1CCN(/N=C/C=C\c2ccco2)CC1,nt,i,i,i,i,i,nt,nt,
SMILES,CFTR F508del cor,LMPTP inh,STEP block,Scp1 inh,SUMO1-SIM PPI,DNMT1 inh,DNMT1 inh conf,Beacon interf,others
O=C(C[C@H]1C=C[C@H](NC(=O)CC2CC2)[C@@H](CO)O1)NCc1ccc(-c2ccccc2)cc1,i,nt,nt,nt,nt,nt,nt,nt,
O=C(Nc1ccc(F)cc1)N[C@@H]1CC[C@@H](CCNC(=O)c2ccccc2F)O[C@@H]1CO,i,nt,nt,nt,nt,nt,nt,nt,
CCCCCCCC(=O)Nc1ccc(C(=O)N/N=C/c2cccc([N+](=O)[O-])c2)cc1,nt,i,i,96.2,i,77.8,i,i,
O=c1oc(/C=C/c2ccco2)nc2sc3c(c12)CCC3,nt,i,i,i,i,108.2,i,i,
CCC(=O)N1CC(=O)N2[C@H](C1)[C@H](c1ccc(C#Cc3cccc(OC)c3)cc1)[C@@H]2CO,i,nt,nt,nt,nt,nt,nt,nt,
COc1ccc(/C=C2/SC(=S)N(Cc3ccccc3)C2=O)cc1O,i,i,i,i,i,i,nt,nt,
COc1cc2cnc(-c3ccccc3)c(-c3ccc([N+](=O)[O-])cc3)c2cc1OC,i,i,i,i,i,i,nt,nt,
Cc1noc(C)c1NC(=O)N[C@@H]1CC[C@@H](CCNC(=O)C2CC2)O[C@@H]1CO,i,nt,nt,nt,nt,nt,nt,nt,
O=C1c2cccnc2-c2ncccc21,nt,i,i,i,i,i,nt,nt,
O=C(CCN1C(=O)/C(=C/c2ccco2)SC1=S)Nc1ccc(O)cc1C(=O)O,i,i,i,63.7,40.3,71.2,i,i,
NC(=O)CC[C@H](NC(=O)c1ccc(F)cc1)C(=O)OCC(=O)NCc1ccc(F)cc1,i,i,i,i,i,52,i,i,
O=c1[nH]c2ccccc2nc1-c1ccccc1,i,i,i,i,i,i,nt,nt,
COc1ccc(S(=O)(=O)Nc2ccc3c(c2)C(=O)N([C@H](C)CO)C[C@H](C)[C@@H](CN(C)C(=O)C2CCCCC2)OCCCC[C@H](C)O3)cc1,i,nt,nt,nt,nt,nt,nt,nt,
